Experimental data: ChEMBL document CHEMBL1132980, “1,2,4-Triazolo[4,3-a]quinoxalin-1-one: a versatile tool for the synthesis of potent and selective adenosine receptor antagonists” (J Med Chem, 2000)
pKi: −log10 of the molar value.

What was measured:
[1] = tested on: Adenosine receptor A2a (Bos taurus); test: Binding affinity towards adenosine A2A receptor of bovine striatal membrane in presence of [3H]-CGS- at a concentration of 20 uM
[2] = biological target: T1, Adenosine receptor A1 (Bos taurus, UniProt P28190); test: Binding affinity towards adenosine A1 receptor of bovine brain membrane in presence of [3H]CHA at a concentration of 20 uM
T1 sequence (P28190 whole entry): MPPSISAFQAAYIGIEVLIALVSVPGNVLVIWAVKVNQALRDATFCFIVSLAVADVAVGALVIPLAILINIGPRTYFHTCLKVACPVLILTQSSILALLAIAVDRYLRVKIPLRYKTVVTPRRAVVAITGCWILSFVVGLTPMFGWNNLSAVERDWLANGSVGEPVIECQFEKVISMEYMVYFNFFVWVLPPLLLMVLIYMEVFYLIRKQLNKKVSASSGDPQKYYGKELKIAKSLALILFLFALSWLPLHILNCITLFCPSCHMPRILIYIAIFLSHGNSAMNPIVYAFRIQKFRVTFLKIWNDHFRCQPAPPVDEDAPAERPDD
Outline: (§1)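 Compounds dissolved in DMSO (2% in buffer), with blank runs for solvent effect. Membrane protein measured after solubilization in 0.75 N NaOH against a BSA standard.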

[3] = biological target: T2, Adenosine receptor A3 (Homo sapiens, UniProt P0DMS8); test: Binding affinity towards human adenosine A3 receptor expressed in HEK293 cells in presence of [125I]-AB-MECA at a concentration of 1 uM; assay type: cell-based
T2 sequence (P0DMS8 whole entry): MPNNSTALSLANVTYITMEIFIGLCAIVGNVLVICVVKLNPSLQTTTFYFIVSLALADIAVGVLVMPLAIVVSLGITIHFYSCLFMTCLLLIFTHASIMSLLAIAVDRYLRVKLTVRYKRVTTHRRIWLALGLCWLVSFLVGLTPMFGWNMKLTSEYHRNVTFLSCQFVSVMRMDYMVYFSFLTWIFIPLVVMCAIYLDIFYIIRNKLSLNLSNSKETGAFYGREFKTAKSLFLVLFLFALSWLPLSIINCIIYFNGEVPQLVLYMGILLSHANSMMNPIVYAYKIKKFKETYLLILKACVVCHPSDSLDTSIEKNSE

[4] = biological target: Adenosine receptor A2a (Bos taurus); test: Binding affinity towards Adenosine A2A receptor of bovine striatal membrane using [3H]-CGS- at 20 uM
[5] = biological target: T3, Adenosine receptor A3 (Homo sapiens) (UniProt P0DMS8); test: Binding affinity towards human Adenosine A3 receptor expressed in HEK293 cells using [125I]AB-MECA at 1 uM; assay type: cell-based
T3 sequence (whole entry): T2 sequence (P0DMS8 whole entry)

[6] = tested on: Adenosine receptor A2a (Bos taurus); test: Binding affinity towards adenosine A2A receptor of bovine striatal membrane in presence of [3H]-CGS-
[7] = biological target: T4, Adenosine receptor A1 (Bos taurus) (UniProt P28190); test: Binding affinity towards Adenosine A1 receptor of bovine brain membrane using [3H]-CHA at 20 uM
T4 sequence (whole entry): T1 sequence (P28190 whole entry)
Outline: as §1

[8] = biological target: T2, Adenosine receptor A3; test: Binding affinity towards human adenosine A3 receptor expressed in HEK293 cells using [125I]AB-MECA at 1 uM; assay type: cell-based
[9] = biological target: T1, Adenosine receptor A1; test: Binding affinity towards adenosine A1 receptor of bovine brain membrane using [3H]-CHA at 20 uM

| Structure (SMILES) | inhibition [1] | pKi [2] | pKi [3] | further results |
| --- | --- | --- | --- | --- |
| O=c1[nH]c2ccccc2n2c(=O)n(-c3cccc(F)c3)nc12 | 20% | 6.70 | 7.20 |  |
| Nc1nc2ccccc2n2c(=O)n(-c3ccc(Cl)cc3)nc12 | 37% | 6.37 | 6.48 |  |
| O=c1n(-c2ccccc2)nc2c(NCCc3ccccc3)nc3ccccc3n12 | 59% | 8.32 | 6.70 |  |
| Cc1cccc(-n2nc3c(N)nc4ccccc4n3c2=O)c1 |  | 7.70 | 7.55 |  |
| Nc1nc2c(NCc3ccccc3)cccc2n2c(=O)n(-c3ccccc3)nc12 |  | 6.14 |  | pKi [4]: 8.19; inhibition [5]: 30% |
| CCCn1c(=O)c2nn(-c3ccccc3)c(=O)n2c2ccccc21 | 44% | 6.39 | 5.90 |  |
| O=c1n(-c2cccc(F)c2)nc2c(NC3CCCC3)nc3ccccc3n12 |  | 8.96 | 6.76 | pKi [6]: 6.83 |
| COc1ccc(-n2nc3c(N)nc4ccccc4n3c2=O)cc1 |  | 6.51 | 7.34 |  |
| O=c1n(-c2ccccc2)nc2c(NCCCc3ccccc3)nc3ccccc3n12 | 61% | 7.75 | 7.39 |  |
| COc1ccc(NC(=O)Nc2nc3ccccc3n3c(=O)n(-c4ccccc4)nc23)cc1 |  | 5.59 | 6.02 |  |
| O=c1n(-c2ccc(Cl)cc2)nc2c(NC3CCCCC3)nc3ccccc3n12 | 0% | 7.10 | 7.25 |  |
| CCC(=O)Nc1nc2ccccc2n2c(=O)n(-c3ccccc3)nc12 |  | 8.03 | 7.80 |  |
| O=c1n(-c2cccc(F)c2)nc2c(NC3CCCCC3)nc3ccccc3n12 |  | 8.31 | 7.35 | pKi [4]: 7.18 |
| Cc1ccc(-n2nc3c(N)nc4ccccc4n3c2=O)cc1 |  |  | 7.32 |  |
| Nc1nc2ccccc2n2c(=O)n(-c3ccccc3)nc12 |  |  |  | inhibition [5]: 36% |
| O=c1[nH]c2ccccc2n2c(=O)n(-c3ccc(Cl)cc3)nc12 |  | 5.99 | 6.94 |  |
| O=c1[nH]c2ccccc2n2c(=O)n(-c3ccccc3)nc12 | 64% | 6.29 | 7.10 |  |
| Cc1ccc(N2CN3C(=N2)C(=O)Nc2ccccc23)cc1 |  |  | 6.71 | inhibition [7]: 48% |
| CC(=O)Nc1nc2ccccc2n2c(=O)n(-c3ccccc3)nc12 |  | 8.37 | 8.70 |  |

| Structure (SMILES) | inhibition [1] | pKi [2] | pKi [3] | further results |
| --- | --- | --- | --- | --- |
| COc1ccc(-n2nc3c(=O)[nH]c4ccccc4n3c2=O)cc1 |  | 6.03 | 7.80 |  |
| Cc1cccc(-n2nc3c(NC4CCCCC4)nc4ccccc4n3c2=O)c1 | 41% | 8.38 | 6.26 |  |
| Cc1ccc(-n2nc3c(=O)n(C)c4ccccc4n3c2=O)cc1 | 0% |  | 6.30 | inhibition [7]: 22% |
| Cc1cccc(-n2nc3c(NC4CCCC4)nc4ccccc4n3c2=O)c1 |  |  | 7.56 |  |
| O=C(Cc1ccccc1)Nc1nc2ccccc2n2c(=O)n(-c3ccccc3)nc12 | 62% | 8.20 | 8.43 |  |
| O=c1n(-c2ccccc2)nc2c(NC3CCCC3)nc3ccccc3n12 |  | 9.38 | 7.26 |  |
| O=c1n(-c2ccccc2)nc2c(NCc3ccccc3)nc3ccccc3n12 | 59% | 7.26 | 5.77 |  |
| Cn1c(=O)c2nn(-c3ccc(Cl)cc3)c(=O)n2c2ccccc21 | 8% |  | 6.86 | inhibition [7]: 29% |
| O=C(Nc1ccccc1)Nc1nc2ccccc2n2c(=O)n(-c3ccccc3)nc12 |  |  | 6.56 |  |
| Cn1c(=O)c2[nH]c(C3CCCC3)nc2n(C)c1=O [8-CYCLOPENTYLTHEOPHYLLINE] |  |  |  | pKi [8]: 5.89; pKi [9]: 9.30 |
| Nc1nc2ccccc2n2c(=O)n(-c3cccc(F)c3)nc12 |  | 7.55 | 6.80 |  |
| Nc1cccc2c1nc(N)c1nn(-c3ccccc3)c(=O)n12 |  |  |  | inhibition [5]: 54% |
| Cn1c(=O)c2nn(-c3ccccc3)c(=O)n2c2ccccc21 | 53% | 6.51 | 7.44 |  |
| O=c1n(-c2ccccc2)nc2c(NCC(c3ccccc3)c3ccccc3)nc3ccccc3n12 |  |  |  | pKi [8]: 5.99; pKi [9]: 7.27 |
| O=c1n(-c2ccccc2)nc2c(NC3CCCCC3)nc3ccccc3n12 |  | 8.84 | 6.30 |  |
| Cc1cccc(-n2nc3c(=O)[nH]c4ccccc4n3c2=O)c1 | 5% | 6.36 | 7.04 |  |
| O=C(Nc1nc2ccccc2n2c(=O)n(-c3ccccc3)nc12)c1ccccc1 | 53% | 7.05 | 8.83 |  |
| Cc1ccc(-n2nc3c(=O)[nH]c4ccccc4n3c2=O)cc1 | 0% | 6.81 | 7.60 |  |
| C#CCn1c(=O)c2nn(-c3ccccc3)c(=O)n2c2ccccc21 |  |  | 6.32 |  |
